An excerpt weighted towards active compounds, which were near 0.72% of everything screened.
bIAP inhibitor = blocks bovine intestinal alkaline phosphatase activity; purified bovine IAP, CDP-star luminescence, 30 min; inhibition, % at 20 µM; 190,000 tested, under 10 active; AID 1019;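 active = over 50% inhibition of intestinal alkaline phosphatase at 20 µM in the single-dose screen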
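Assay system: bovine IAP enzyme; medium: DEA buffer 100 mM, pH 9.8, with MgCl2 1.0 mM, ZnCl2 0.02 mM; doses: 20 µM single dose; incubation: enzyme reaction for 30 min at room temperature; detection: CDP-star luminescence signal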
mIAP inh = mouse IAP inhibition | actives 0.2% (n = 330,000) | inhibition, % at 10 µM | purified mouse IAP, CDP-Star luminescence, 30 min;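 active = inhibition of at least 40% at 10 µM in the primary screen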;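 also: plate controls were DMSO with enzyme for no effect and no enzyme wells for full effect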
hIAP inh = human IAP inhibition; P09923; inhibition, % at 10 µM; actives 0.12% (n = 330,000); purified IAP, CDP-Star luminescence, 30 min;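 active = inhibition reaching a set limit with compound at 10 µM in the primary screen, cut at about 35% in these data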;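 also: plate controls were DMSO wells with enzyme for no effect and no-enzyme buffer wells for full effect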
Target sequence (P09923 whole entry, looked up): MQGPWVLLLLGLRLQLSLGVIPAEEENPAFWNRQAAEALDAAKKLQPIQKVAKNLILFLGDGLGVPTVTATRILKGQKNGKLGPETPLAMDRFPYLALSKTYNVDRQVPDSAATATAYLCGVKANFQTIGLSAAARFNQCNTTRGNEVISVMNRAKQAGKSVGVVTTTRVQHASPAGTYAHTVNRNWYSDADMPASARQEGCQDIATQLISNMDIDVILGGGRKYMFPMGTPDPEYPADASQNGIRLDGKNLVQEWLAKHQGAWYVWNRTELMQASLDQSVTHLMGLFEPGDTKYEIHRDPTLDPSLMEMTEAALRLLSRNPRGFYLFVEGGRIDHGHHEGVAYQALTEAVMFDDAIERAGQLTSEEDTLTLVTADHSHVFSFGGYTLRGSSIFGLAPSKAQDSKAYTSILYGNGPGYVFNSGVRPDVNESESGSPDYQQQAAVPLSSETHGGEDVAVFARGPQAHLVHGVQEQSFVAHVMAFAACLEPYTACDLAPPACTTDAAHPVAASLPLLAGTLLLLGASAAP
bIAP act = intestinal alkaline phosphatase (bovine) activation; purified bovine IAP, CDP-star luminescence, 30 min; hits give high values; fold of DMSO-control signal, blank-subtracted; activation factor at 20 µM; actives 0.17% (n = 200,000);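 active = activation factor of 2 or more at 20 µM, a signal rise over negative controls twice the positive control's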
mIAP act = mouse IAP activation. muIAP, CDP-Star luminescence, 30 min; hits give high values; 1 = vehicle-only enzyme signal, 0 = enzyme-free wells. actives 0.24% (n = 330,000). activation factor at 10 µM;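 active = activation factor of at least 2 at 20 µM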
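System: mouse IAP enzyme. Reagent: CDP-Star chemiluminescent phosphatase substrate. Benchmarks: DMSO wells, no-enzyme wells. Times: 30 min enzyme-substrate-compound incubation at room temperature. Detection: luminescence from enzymatic CDP-Star hydrolysis. Doses: test compounds delivered from DMSO solution.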
hIAP act = increases human intestinal alkaline phosphatase activity; actives 0.16% (n = 330,000); AID 2524; purified human IAP, CDP-Star luminescence, 30 min; hits give high values; 1 = vehicle-only enzyme, 0 = enzyme-free background; activation factor at 10 µM;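 active = activation factor of the enzyme at least 2-fold when tested at 20 µM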
hIAP act conf = human IAP activation confirmation; shares compounds with hIAP act; actives 10% (n = 880); purified IAP, CDP-Star luminescence, 30 min; hits give low values; activation (%Activity, negative = activation), % at 8.3 µM;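 active = at least twofold enzyme activation in any of six single-dose repeats, which the averaged readout prints as negative percent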
The depositor's hits bear a star; nt = no result shown; + = active, no number.

SMILES | bIAP inhibitor | mIAP inh | hIAP inh | bIAP act | mIAP act | hIAP act | hIAP act conf
C[C@H](CO)N1C[C@H](C)[C@@H](CN(C)S(=O)(=O)c2ccccc2)Oc2ccc(NC(=O)Cc3ccccc3)cc2C1=O | nt | -26 | 2 | nt | 1.3 | 0.98 | nt
COc1cccc(CNS(=O)(=O)c2cccc(S(=O)(=O)N3CCOCC3)c2)c1 | 10 | -8 | -1 | 0.9 | 1.1 | 1 | nt
Cc1ccc(S(=O)(=O)Nc2nc3ccccc3nc2NCc2ccco2)cc1 | 5 | 4 | -112 | 1 | 0.96 | 2.1* | 19
CC(C)c1ccc(OCC(=O)NNC(=S)NC(=O)C2CC2)cc1 | nt | 13 | 4 | nt | 0.87 | 0.96 | nt
COc1cc(/C=C2/CC/C(=C/c3ccc(O)c(OC)c3)C2=O)ccc1O | nt | 36 | 10 | nt | 0.64 | 0.9 | nt
O=C(NCC(O)c1ccccc1)c1ccc(Cl)c(S(=O)(=O)N2CCCC2)c1 (stereo unspecified) | nt | 1 | -19 | nt | 0.99 | 1.2 | nt
CCOC(=O)CSc1nnc(Cc2ccccc2)n1-c1ccc(C)cc1 | 20 | 18 | -13 | 0.8 | 0.82 | 1.1 | nt
Cc1ccc(CNC(=O)CSc2nc(N3CCCCC3)nc(N3CCCCC3)n2)cc1 | -2 | -49 | -39 | 1 | 1.5 | 1.4 | nt
O=C(NNC(=S)NCc1ccco1)c1ccc(Cl)s1 | 2 | 14 | -36 | 1 | 0.86 | 1.4 | nt
NNC(=O)c1nc[nH]c1C(=O)Nc1ccccn1 | -68 | 6 | -102 | 1.7 | 0.94 | 2* | -5
C=CCNc1nc(C(=O)OCC(=O)N(Cc2ccccc2)C(C)C)cs1 | nt | 0 | 1 | nt | 1 | 0.99 | nt
O=C(Nc1cccc(-c2cccc(F)c2)c1)C1CCN(Cc2ccco2)CC1 | nt | -12 | -129 | nt | 1.1 | 2.3* | -9
CCOC(=O)CSc1n[nH]c(-c2ccco2)n1 | 5 | 7 | -3 | 1 | 0.93 | 1 | nt
O=C(COc1ccc(Br)cc1)NCCCn1ccnc1 | nt | 1 | -155 | nt | 0.99 | 2.6* | 51
CCC(=O)OCCNc1cc(SCCC(=O)OC)c2nonc2c1[N+](=O)[O-] | 14 | 12 | -4 | 0.9 | 0.88 | 1 | nt
COc1ccc(NC(=S)NNC(=O)c2nnn(-c3ccccc3)c2C)cc1 | 1 | 9 | -114 | 1 | 0.91 | 2.1* | 24
COC(=O)c1cccc(NC(=S)NCCC2=CCCCC2)c1 | 3 | -82 | 8 | 1 | 1.8 | 0.92 | nt
COc1cc(C(=O)NNC(=O)c2cc(-c3ccccc3)n[nH]2)cc(OC)c1C | nt | -6 | -149 | nt | 1.1 | 2.5* | -42
O=C(Nc1ccc2c(c1)OCO2)C1CCCN1C(=O)Nc1ccccc1 (stereo unspecified) | nt | -3 | 5 | nt | 1 | 0.95 | nt
Cc1cc([N+](=O)[O-])nn1CC(=O)NNC(=S)Nc1ccc(F)cc1 | -24 | 1 | -111 | 1.2 | 0.99 | 2.1* | 6
Cc1c(Br)c([N+](=O)[O-])nn1C(C)C(=O)Nc1ccc2c(c1)OCO2 (stereo unspecified) | 11 | 2 | 15 | 0.9 | 0.98 | 0.85 | nt
CCCCNC(=O)N(O)C1N(/N=C/c2cccs2)C(=S)SC1(C)C (stereo unspecified) | nt | 0 | 36* | nt | 1 | 0.64 | -2
Cn1c(SCC(=O)NNC(=O)c2ccccc2)nnc1C(F)(F)F | nt | -3 | 10 | nt | 1 | 0.9 | nt
Cc1cc2nc3s/c(=C/c4ccc(-c5ccccc5C(=O)O)o4)c(=O)n3c2cc1C | nt | 14 | 23 | nt | 0.86 | 0.77 | nt
CN1/C(=C/c2cccc[n+]2CCO)Sc2ccccc21 | nt | 0 | 37* | nt | 1 | 0.63 | 11
SMILES | bIAP inhibitor | mIAP inh | hIAP inh | bIAP act | mIAP act | hIAP act | hIAP act conf
COc1ccc(-c2c(C)n([O-])c3c([n+]2=O)CCCC3)cc1 | 1 | 1 | -122 | 1 | 0.99 | 2.2* | 5
CCn1c(C)nc2cc(C(=O)NNC(=S)Nc3ccc(C)cc3)ccc21 | nt | -15 | -101 | nt | 1.2 | 2* | -48
Cc1cc(=O)[nH]c(-n2[nH]c3c(c2=O)CCCC3)n1 | -49 | 19 | -133 | 1.5 | 0.81 | 2.3* | 56
Oc1ccc(/C=N/Nc2ncnc3nc[nH]c23)cc1 | nt | 23 | -45 | nt | 0.77 | 1.4 | nt
COc1ccc(CC(NC(C)=O)C(=O)NC2CCN(C(=O)NCc3ccccc3)CC2)cc1 (stereo unspecified) | -2 | 9 | 36* | 1 | 0.91 | 0.64 | -49
CCCn1c(N/N=C\C=C\c2ccccc2)nc2c1c(=O)[nH]c(=O)n2C | -44 | 12 | -123 | 1.4 | 0.88 | 2.2* | 2
O=C(COc1ccccc1)NCC(=O)N/N=C/c1ccc(O)cc1O | nt | 0 | -105 | nt | 1 | 2.1* | -4
CC(=O)Nc1csc2ccccc12 | -4 | 2 | 1 | 1 | 0.98 | 0.99 | nt
COc1ccc(OC)c(NC(=O)c2cc(-c3cc(C)ccc3O)n[nH]2)c1 | nt | -2 | -108 | nt | 1 | 2.1* | -42*
CCCC(=O)Nc1nnc(-c2ccco2)s1 | 4 | 9 | -2 | 1 | 0.91 | 1 | nt
Cn1nnnc1N=N/C(=N/Nc1ccccc1)c1ccccc1 | nt | 24 | 46* | nt | 0.76 | 0.54 | 55
Cc1ccc2c(c1)C(=O)CC1(CCCC1)O2 | nt | -1 | 2 | nt | 1 | 0.97 | nt
Cc1cccc(OCC(=O)N/N=C/CC(C)c2ccccc2)c1C (stereo unspecified) | -23 | 2 | -4 | 1.2 | 0.98 | 1 | nt
CCN(CC)c1ccc(/C=N/NC(=O)c2nnn(-c3nonc3N)c2C(C)C)c(O)c1 | nt | 14 | -100 | nt | 0.86 | 2* | 32
COc1ccc2c(c1OC)C(=O)N1C2SC(C)(C)[C@H]1C(=O)NCC(C)C (stereo partly specified) | nt | -4 | -14 | nt | 1 | 1.1 | nt
COc1ccc(C2c3c(-c4ccccc4O)n[nH]c3C(=O)N2Cc2ccco2)cc1 (stereo unspecified) | nt | 5 | -123 | nt | 0.95 | 2.2* | -73
COc1ccc(CC(=O)NNC2=Nc3cccc4cccc2c34)cc1 | nt | -6 | -119 | nt | 1.1 | 2.2* | 12
Cc1ccc(NC(=O)c2ccncc2)cc1[N+](=O)[O-] | -12 | -7 | -105 | 1.1 | 1.1 | 2.1* | 54
COc1cccc(/C=N/NC(=O)c2cc(-c3ccccn3)nc3ccccc23)c1O | nt | 0 | -113 | nt | 1 | 2.1* | -1

Compound activity (PubChem BioAssay)
